According to ChEMBL document CHEMBL3739400, “Penicyclones A-E, Antibacterial Polyketides from the Deep-Sea-Derived Fungus Penicillium sp. F23-2” (J Nat Prod, 2015):
≈ marks a conversion by molar mass, not a printed value.

What was measured:
HeLa = test: Cytotoxicity against human HeLa cells assessed as reduction in cell viability by MTT assay; format: functional, cell-based
Procedure, shortened: (§1)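 Cytotoxicity was measured by MTT assay on HeLa (human cervical cancer) and BEL-7402 (human hepatocellular carcinoma) cell lines, with doxorubicin as the positive control.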

[1] = Cytotoxicity against human Bel7402 cells assessed as reduction in cell viability by MTT assay; format: functional, cell-based; details: Bel-7402; procedure, shortened: as §1
HEK293 = test: Cytotoxicity against HEK293 cells assessed as reduction in cell viability by sulforhodamine B assay; format: cell-based; details: Homo sapiens
Staphylococcus aureus = test: Antibacterial activity against Staphylococcus aureus ATCC 6538 assessed as growth inhibition after 24 hrs by broth microdilution method; format: functional; details: ATCC 6538, 24 h
Procedure, shortened: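 Broth microdilution assay against Staphylococcus aureus, with penicillin G as the positive control.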

[2] = Cytotoxicity against human HCT116 cells assessed as reduction in cell viability by sulforhodamine B assay; format: functional, cell-based; details: HCT-116
A549 = test: Cytotoxicity against human A549 cells assessed as reduction in cell viability by sulforhodamine B assay; format: functional, cell-based

| SMILES | MIC (Staphylococcus aureus) [µg/mL] | IC50 (HeLa) [µM] | IC50 [1] [µM] | IC50 (HEK293) [µM] | IC50 [2] [µM] | IC50 (A549) [µM] |
| --- | --- | --- | --- | --- | --- | --- |
| COC(=O)[C@H](C)CC[C@@]1(O)C(=O)C=C(C)[C@@H](O)[C@H]1O | 0.9 (≈ 3.31 µM) | > 50 | > 50 | > 50 | > 50 | > 50 |
| CC1=CC(=O)[C@](O)(CC[C@@H](C)C(=O)O)[C@H](O)[C@@H]1O | 1 (≈ 3.87 µM) | > 50 | > 50 | > 50 | > 50 | > 50 |
| CC1=CC(=O)[C@]2(CC/C(C)=C/CC(=O)O)O[C@@H]2[C@@H]1O | 0.8 (≈ 3 µM) | > 50 | > 50 | > 50 | > 50 | > 50 |

The next molecules have a lower MIC (Staphylococcus aureus) than those just listed; values first:

| MIC (Staphylococcus aureus) [µg/mL] | SMILES | IC50 (HeLa) [µM] | IC50 [1] [µM] | IC50 (HEK293) [µM] | IC50 [2] [µM] | IC50 (A549) [µM] |
| --- | --- | --- | --- | --- | --- | --- |
| 0.5 (≈ 1.88 µM) | CC1=CC(=O)[C@]2(C/C=C(\C)CCC(=O)O)O[C@@H]2[C@@H]1O | > 50 | > 50 | > 50 | > 50 | > 50 |
| 0.3 (≈ 1.25 µM) | CC1=CC(=O)[C@]2(CC[C@@H](C)C(=O)O2)[C@H](O)[C@@H]1O | > 50 | > 50 | > 50 | > 50 | > 50 |
